In ChEMBL document CHEMBL4325870, “Synthesis and biological evaluation of 3-aryl-quinolin derivatives as anti-breast cancer agents targeting ERα and VEGFR-2” (Eur J Med Chem, 2019):

target: Vascular endothelial growth factor receptor 2 (Homo sapiens, UniProt P35968); conditions: not given
Sequence (P35968 whole entry): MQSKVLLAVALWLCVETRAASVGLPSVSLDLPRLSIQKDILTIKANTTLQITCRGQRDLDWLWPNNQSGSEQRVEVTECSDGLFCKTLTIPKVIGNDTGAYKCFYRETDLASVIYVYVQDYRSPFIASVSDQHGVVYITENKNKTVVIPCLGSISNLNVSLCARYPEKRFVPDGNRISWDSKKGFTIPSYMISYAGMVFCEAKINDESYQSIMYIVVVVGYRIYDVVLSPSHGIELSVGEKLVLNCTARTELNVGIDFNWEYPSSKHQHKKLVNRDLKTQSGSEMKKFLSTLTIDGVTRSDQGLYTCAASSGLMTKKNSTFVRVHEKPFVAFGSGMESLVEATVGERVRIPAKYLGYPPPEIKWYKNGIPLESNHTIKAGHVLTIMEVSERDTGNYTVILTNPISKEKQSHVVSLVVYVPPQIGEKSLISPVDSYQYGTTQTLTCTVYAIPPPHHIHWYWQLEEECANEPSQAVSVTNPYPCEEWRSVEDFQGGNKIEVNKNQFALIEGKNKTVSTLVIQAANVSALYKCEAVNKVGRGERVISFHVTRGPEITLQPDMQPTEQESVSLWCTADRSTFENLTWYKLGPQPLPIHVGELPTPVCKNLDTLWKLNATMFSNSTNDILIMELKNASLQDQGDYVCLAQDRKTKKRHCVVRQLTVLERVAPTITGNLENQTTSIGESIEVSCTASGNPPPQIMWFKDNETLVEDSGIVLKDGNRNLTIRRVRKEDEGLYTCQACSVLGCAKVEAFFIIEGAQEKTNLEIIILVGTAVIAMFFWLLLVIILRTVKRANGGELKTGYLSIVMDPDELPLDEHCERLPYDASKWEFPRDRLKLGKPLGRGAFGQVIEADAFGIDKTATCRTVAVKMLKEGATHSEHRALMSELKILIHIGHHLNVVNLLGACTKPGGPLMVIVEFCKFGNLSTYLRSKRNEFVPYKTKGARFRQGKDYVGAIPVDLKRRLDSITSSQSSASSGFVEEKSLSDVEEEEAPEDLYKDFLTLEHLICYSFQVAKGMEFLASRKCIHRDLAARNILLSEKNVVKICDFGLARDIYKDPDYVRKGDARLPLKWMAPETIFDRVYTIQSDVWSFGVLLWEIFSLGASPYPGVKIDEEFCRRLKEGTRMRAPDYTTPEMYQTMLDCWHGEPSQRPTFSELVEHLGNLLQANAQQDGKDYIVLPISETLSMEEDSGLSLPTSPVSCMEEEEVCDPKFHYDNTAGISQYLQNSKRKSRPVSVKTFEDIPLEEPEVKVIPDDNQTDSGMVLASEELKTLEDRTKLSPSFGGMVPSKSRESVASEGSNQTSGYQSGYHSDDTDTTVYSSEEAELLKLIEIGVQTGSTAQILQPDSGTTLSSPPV

Structure (SMILES)	IC50 [µM]
COc1ccc(-c2cc3ccc(OC)cc3nc2Nc2ccc(NC(=O)CN3CCOCC3)cc2)cc1	0.11
COc1ccc(-c2cc3cc(OC)ccc3nc2Nc2ccc(NC(=O)CN3CCCCC3)cc2)cc1	0.08
COc1ccc(-c2cc3cc(OC)ccc3nc2Nc2ccc(NC(=O)CN3CCCC3)cc2)cc1	0.131
COc1ccc(-c2cc3cc(OC)ccc3nc2Nc2ccc(NC(=O)CN3CCN(C)CC3)cc2)cc1	0.086
COc1ccc(-c2cc3cc(OC)ccc3nc2Nc2ccc(NC(=O)CN3CCOCC3)cc2)cc1	0.117

Now from value to molecule:

IC50 [µM]	Structure (SMILES)
0.114	COc1ccc(-c2cc3ccc(OC)cc3nc2Nc2ccc(NC(=O)CN(C)C)cc2)cc1
0.109	COc1ccc(-c2cc3cc(OC)ccc3nc2Nc2ccc(NC(=O)CN(C)C)cc2)cc1

tested on: HUVEC; experiment: Antiproliferative activity against HUVEC after 48 hrs by MTT assay; assay type: functional, cell-based; conditions: Homo sapiens
Outline: (§1)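 Cells kept in RPMI1640 with 10% FBS and penicillin/streptomycin at 37 °C, 5% CO2. Seeded at 1 x 10^5/mL, grown 24 h, then exposed to compound-containing medium for 48 h; controls received 1% DMSO medium. MTT (5 mg/mL) added for 4 h in the dark, formazan dissolved in DMSO, absorbance read. Value is concentration giving 50% growth inhibition.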

Structure (SMILES)	IC50 [µM]
COc1ccc(-c2cc3ccc(OC)cc3nc2Nc2ccc(NC(=O)CN3CCOCC3)cc2)cc1	9.1
COc1ccc(-c2cc3cc(OC)ccc3nc2Nc2ccc(NC(=O)CN3CCCCC3)cc2)cc1	> 50
COc1ccc(-c2cc3ccc(OC)cc3nc2Nc2ccc(NC(=O)CN(C)C)cc2)cc1	9.2
COc1ccc(-c2cc3cc(OC)ccc3nc2Nc2ccc(NC(=O)CN(C)C)cc2)cc1	22.2
COc1ccc(-c2cc3cc(OC)ccc3nc2Nc2ccc(NC(=O)CN3CCCC3)cc2)cc1	13.1
COc1ccc(-c2cc3cc(OC)ccc3nc2Nc2ccc(NC(=O)CN3CCN(C)CC3)cc2)cc1	7.4
COc1ccc(-c2cc3cc(OC)ccc3nc2Nc2ccc(NC(=O)CN3CCOCC3)cc2)cc1	> 50

tested on: MCF7; experiment: Cell cycle arrest in human MCF7 cells assessed as accumulation at G2 phase at 1.25 uM after 24 hrs by propidium iodide staining based flow cytometry (reference value: 31.48%); assay type: functional; conditions: not given
Outline: (§2)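 MCF-7 cells exposed to 1.25 μM compound or DMSO vehicle for 12 h and 24 h. Cells washed in ice-cold PBS, pelleted, fixed in ice-cold 70% ethanol, RNase-treated (0.1 mg/mL), stained with propidium iodide, and analysed by flow cytometry for G1, S and G2 phase distribution.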

Structure (SMILES)	Activity [%]
COc1ccc(-c2cc3cc(OC)ccc3nc2Nc2ccc(NC(=O)CN3CCN(C)CC3)cc2)cc1	20.43

tested on: MCF7; experiment: Cell cycle arrest in human MCF7 cells assessed as accumulation at G2 phase at 1.25 uM after 12 hrs by propidium iodide staining based flow cytometry (reference value: 31.48%); assay type: functional; conditions: not given
Outline: as §2

Structure (SMILES)	Activity [%]
COc1ccc(-c2cc3cc(OC)ccc3nc2Nc2ccc(NC(=O)CN3CCN(C)CC3)cc2)cc1	28.82

tested on: Ishikawa; experiment: Antiproliferative activity against human Ishikawa cells after 48 hrs by MTT assay; assay type: functional; conditions: not given
Outline: as §1

Structure (SMILES)	Activity [µM]
COc1ccc(-c2cc3ccc(OC)cc3nc2Nc2ccc(NC(=O)CN3CCOCC3)cc2)cc1	>50
COc1ccc(-c2cc3cc(OC)ccc3nc2Nc2ccc(NC(=O)CN3CCCCC3)cc2)cc1	>50
COc1ccc(-c2cc3ccc(OC)cc3nc2Nc2ccc(NC(=O)CN(C)C)cc2)cc1	8.4
COc1ccc(-c2cc3cc(OC)ccc3nc2Nc2ccc(NC(=O)CN(C)C)cc2)cc1	>50
COc1ccc(-c2cc3cc(OC)ccc3nc2Nc2ccc(NC(=O)CN3CCCC3)cc2)cc1	10.3
COc1ccc(-c2cc3cc(OC)ccc3nc2Nc2ccc(NC(=O)CN3CCN(C)CC3)cc2)cc1	1.8
COc1ccc(-c2cc3cc(OC)ccc3nc2Nc2ccc(NC(=O)CN3CCOCC3)cc2)cc1	>50

target: T1, Estrogen receptor (Homo sapiens, UniProt P03372); experiment: Displacement of fluorescent estrogen ligand from recombinant human full length untagged ERalpha expressed in Spodoptera frugiperda insect cells measured after 2 hrs by fluorescence polarization assay; conditions: not given
T1 sequence (P03372 whole entry): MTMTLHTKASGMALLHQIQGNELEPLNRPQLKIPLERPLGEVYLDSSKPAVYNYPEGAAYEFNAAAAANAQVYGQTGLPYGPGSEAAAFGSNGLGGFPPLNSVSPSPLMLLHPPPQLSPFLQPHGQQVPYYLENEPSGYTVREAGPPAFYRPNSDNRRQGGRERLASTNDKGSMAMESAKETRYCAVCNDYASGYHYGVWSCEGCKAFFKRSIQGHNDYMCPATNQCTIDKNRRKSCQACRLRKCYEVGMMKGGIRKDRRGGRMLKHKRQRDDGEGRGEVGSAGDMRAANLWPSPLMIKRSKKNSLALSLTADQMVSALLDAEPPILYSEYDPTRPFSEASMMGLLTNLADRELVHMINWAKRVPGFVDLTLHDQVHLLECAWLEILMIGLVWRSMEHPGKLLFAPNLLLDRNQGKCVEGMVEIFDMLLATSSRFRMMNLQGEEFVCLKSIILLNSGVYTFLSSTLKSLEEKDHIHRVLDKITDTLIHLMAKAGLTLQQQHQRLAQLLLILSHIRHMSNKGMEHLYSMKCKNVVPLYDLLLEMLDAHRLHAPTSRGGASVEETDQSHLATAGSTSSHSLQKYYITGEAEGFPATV

IC50 [µM]	Structure (SMILES)
1.78	COc1ccc(-c2cc3cc(OC)ccc3nc2Nc2ccc(NC(=O)CN3CCN(C)CC3)cc2)cc1

tested on: MCF7; experiment: Effect on progesterone receptor mRNA expression in non-stimulated human MCF7 cells at 1 uM by SYBR green dye based RT-PCR analysis; assay type: ADME, cell-based; conditions: mcf7, 1 µM
Outline: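 Real-time PCR on MCF-7 cells given compound at 1 μM alone, without estradiol. Amplification: 95 °C 2 min, then 40 cycles of 95 °C 10 s, 60 °C 30 s, 95 °C 10 s. PgR mRNA normalised to GAPDH by the ΔΔCT method; mean ± SD, n=3.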

Structure (SMILES)	Activity
COc1ccc(-c2cc3cc(OC)ccc3nc2Nc2ccc(NC(=O)CN3CCN(C)CC3)cc2)cc1	Non-Toxic

tested on: MCF7; experiment: Antiproliferative activity against human MCF7 cells after 48 hrs by MTT assay; assay type: functional, cell-based; conditions: MCF7, 48 h
Outline: as §1

Structure (SMILES)	IC50 [µM]
COc1ccc(-c2cc3ccc(OC)cc3nc2Nc2ccc(NC(=O)CN3CCOCC3)cc2)cc1	> 50
COc1ccc(-c2cc3cc(OC)ccc3nc2Nc2ccc(NC(=O)CN3CCCCC3)cc2)cc1	> 50
COc1ccc(-c2cc3cc(OC)ccc3nc2Nc2ccc(NC(=O)CN3CCCC3)cc2)cc1	7.29
COc1ccc(-c2cc3cc(OC)ccc3nc2Nc2ccc(NC(=O)CN3CCN(C)CC3)cc2)cc1	1.8
COc1ccc(-c2cc3cc(OC)ccc3nc2Nc2ccc(NC(=O)CN3CCOCC3)cc2)cc1	> 50

The next lines start with the values.

IC50 [µM]	Structure (SMILES)
9.6	COc1ccc(-c2cc3ccc(OC)cc3nc2Nc2ccc(NC(=O)CN(C)C)cc2)cc1
39.5	COc1ccc(-c2cc3cc(OC)ccc3nc2Nc2ccc(NC(=O)CN(C)C)cc2)cc1

tested on: MCF7; experiment: Cell cycle arrest in human MCF7 cells assessed as accumulation at S phase at 1.25 uM after 12 hrs by propidium iodide staining based flow cytometry (reference value: 18.93%); assay type: functional; conditions: not given
Outline: as §2

Structure (SMILES)	Activity [%]
COc1ccc(-c2cc3cc(OC)ccc3nc2Nc2ccc(NC(=O)CN3CCN(C)CC3)cc2)cc1	18.78

tested on: Ishikawa; experiment: Stimulation of cell proliferation in human Ishikawa cells at 1 to 10 uM after 48 hrs by MTT assay; assay type: ADME, cell-based; conditions: not given
Outline: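 Ishikawa endometrial cells in RPMI1640 with 10% FBS, seeded at 1 x 10^5/mL, exposed 48 h to compound at 1 μM or 10 μM, then read by MTT assay (5 mg/mL MTT, 4 h, dark, DMSO solubilisation, absorbance).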

Structure (SMILES)	Activity
COc1ccc(-c2cc3cc(OC)ccc3nc2Nc2ccc(NC(=O)CN3CCN(C)CC3)cc2)cc1	Non-Toxic

tested on: MCF7; experiment: Cell cycle arrest in human MCF7 cells assessed as accumulation at G1 phase at 1.25 uM after 24 hrs by propidium iodide staining based flow cytometry (reference value: 46.25%); assay type: functional; conditions: not given
Outline: as §2

Structure (SMILES)	Activity [%]
COc1ccc(-c2cc3cc(OC)ccc3nc2Nc2ccc(NC(=O)CN3CCN(C)CC3)cc2)cc1	54.63

tested on: MCF7; experiment: Cell cycle arrest in human MCF7 cells assessed as accumulation at G1 phase at 1.25 uM after 12 hrs by propidium iodide staining based flow cytometry (reference value: 46.25%); assay type: functional; conditions: not given
Outline: as §2

Structure (SMILES)	Activity [%]
COc1ccc(-c2cc3cc(OC)ccc3nc2Nc2ccc(NC(=O)CN3CCN(C)CC3)cc2)cc1	51.18

tested on: MCF7; experiment: Cell cycle arrest in human MCF7 cells assessed as accumulation at S phase at 1.25 uM after 24 hrs by propidium iodide staining based flow cytometry (reference value: 18.93%); assay type: functional; conditions: not given
Outline: as §2

Structure (SMILES)	Activity [%]
COc1ccc(-c2cc3cc(OC)ccc3nc2Nc2ccc(NC(=O)CN3CCN(C)CC3)cc2)cc1	22.39
